Molecular target: T1, RNF2 (Homo sapiens, UniProt Q99496)
T1 sequence (Q99496 2-336): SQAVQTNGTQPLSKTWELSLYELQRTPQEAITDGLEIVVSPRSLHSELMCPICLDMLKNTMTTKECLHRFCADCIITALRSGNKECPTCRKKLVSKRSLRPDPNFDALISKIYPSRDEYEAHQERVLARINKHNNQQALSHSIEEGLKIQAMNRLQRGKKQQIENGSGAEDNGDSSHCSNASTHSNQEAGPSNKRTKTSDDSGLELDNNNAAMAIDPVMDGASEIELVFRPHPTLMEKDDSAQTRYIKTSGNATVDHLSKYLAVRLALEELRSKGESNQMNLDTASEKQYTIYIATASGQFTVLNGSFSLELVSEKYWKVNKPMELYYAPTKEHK
Type: cell-based
Summary of the method: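 RNF2-PRC1 complex immunoprecipitated from PC3 cells, washed, then preincubated with test compound for 30 min at 4 °C. Products run on SDS-PAGE and immunoblotted with anti-H2A. In cells, histones acid-extracted (0.4N H2SO4) from nuclear extracts and probed for H2A/H2AUb.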

Substance: GW-516 [compound 4]
- IC50: ~0.47 µM

Source: paper PMC7210785 (Cancer cell, 2019)
